Screening results as filed in PubChem BioAssay.
An excerpt weighted towards active compounds, which were near 3.5% of everything screened.
MrgX1 allo act: allosterically activates human MrgX1 receptor signaling. MrgX1-HEK293, Fluo-4 calcium flux, FDSS; active compounds read high. AID 588675. 0.63% of 310,000 active. Q96LB2. B-score at 10 µM;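 active = plate-corrected calcium response at least 3 library SD above typical, normal starting fluorescence, not activating the receptor alone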;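 note: compound read alongside a low EC10 to EC30 dose of BAM8-22 agonist; peak minus trough fluorescence over baseline measured at the second addition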
Target sequence (Q96LB2 whole entry, looked up): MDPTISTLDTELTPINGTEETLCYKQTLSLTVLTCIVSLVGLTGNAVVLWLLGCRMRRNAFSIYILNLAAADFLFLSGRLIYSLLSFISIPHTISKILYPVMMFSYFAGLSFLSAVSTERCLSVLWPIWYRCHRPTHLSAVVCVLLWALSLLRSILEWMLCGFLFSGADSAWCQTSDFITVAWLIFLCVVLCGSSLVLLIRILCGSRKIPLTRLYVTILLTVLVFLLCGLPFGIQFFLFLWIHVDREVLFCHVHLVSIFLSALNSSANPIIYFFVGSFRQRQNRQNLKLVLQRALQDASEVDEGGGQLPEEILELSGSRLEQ
RGS4 act: potentiators or activators of RGS4; HEK293 M3R/inducible RGS4, carbachol calcium flux Fluo4; active compounds read low; B-score at 10 µM; 0.92% of 310,000 active;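 active = B-score of the integrated calcium signal more than 4 SD below the library mean, with starting fluorescence not abnormally high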;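 note: negative B-score means reduced calcium response which marks RGS4 activation or potentiation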
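Assay system: Inducible-RGS4 HEK293 cells carrying M3 receptor | Schedule: Compound preincubation 20 min at room temperature before agonist | Signal: Kinetic calcium fluorescence imaging with Fluo4-AM dye, 2 µM | Read-out basis: B score from integrated fluorescence ratio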
MrgX1 antagonist: antagonists of human MrgX1 receptor. Q96LB2. MRGX1-HEK293 calcium flux, Fluo-4, BAM8-22 antagonism; active compounds read low. B-score at 10 µM. 1.3% of 310,000 active. AID 588676;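 active = calcium-response B-score plate-corrected more than 3 library SD below zero, starting fluorescence within 5 deviations, no agonist response on first addition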;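 note: peak minus trough fluorescence over baseline after final BAM8-22 challenge near maximal dose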
MrgX1 ag: activates human MrgX1 receptor signaling | Q96LB2 | MrgX1-HEK293 cells, Fluo-4 calcium fluorescence, agonist mode; active compounds read high | B-score at 10 µM | 0.44% of 310,000 active | AID 588627;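 active = calcium response B-score plate-corrected fluorescence ratio at least 3 library SD, with starting fluorescence B-score inside 5 SD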
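System – MrgX1-expressing HEK293 cells · Incubation – cells plated overnight, dye loaded 0.5 h 37 °C, 0.5 h room temperature · Technique – kinetic Fluo-4 NW fluorescence of intracellular calcium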
RGS4 inh: human RGS4 inhibition; HEK293 M3R/RGS4 inducible, Fluo-4 calcium flux; active compounds read high; triggered by carbachol at its EC20; B-score at 10 µM; P49798; 0.45% of 310,000 active;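 active = B-score, a plate-corrected calcium signal, over three deviations above library mean, with baseline fluorescence within five deviations of library mean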;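 note: RGS4 expression induced by doxycycline in cells with stable M3 receptor; B-score is computed from the integrated fluorescence ratio over baseline after carbachol; higher B-score means a larger calcium signal and so more RGS4 inhibition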
Target sequence (P49798 whole entry, looked up): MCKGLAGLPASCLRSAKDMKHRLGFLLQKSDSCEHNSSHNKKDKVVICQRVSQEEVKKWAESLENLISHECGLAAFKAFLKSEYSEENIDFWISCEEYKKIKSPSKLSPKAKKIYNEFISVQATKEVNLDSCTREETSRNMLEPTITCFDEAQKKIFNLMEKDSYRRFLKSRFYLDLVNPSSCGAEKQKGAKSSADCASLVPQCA
Active calls of the source: *; i = inactive; x = no result given.

SMILES	MrgX1 allo act	RGS4 act	MrgX1 antagonist	MrgX1 ag	RGS4 inh
C/C=C/C=C/C(=O)OC(C)C(=O)Nc1cc([N+](=O)[O-])ccc1OC (configuration not stated)	7.6*	i	i	i	i
Cc1ccc2c(CN(C)Cc3cccc(Cl)c3)cc(=O)oc2c1C	i	i	i	i	i
Cc1ccc(S(=O)(=O)N2[C@@H](c3ccccc3F)C(C(=O)O)=CC[C@H]2c2ccc3c(c2)OCO3)cc1	14*	x	i	i	x
CC1=NN(C(N)=S)C(=O)C1N=Nc1cccc(Cl)c1C (configuration not stated)	8.6*	i	i	i	i
Cc1cc(/C=C2/C(=N)N3C(=NC2=O)SN=C3S(C)(=O)=O)c(C)n1-c1ccccc1F	11*	i	i	i	i
N#C/C(=C\c1ccc(O)c(O)c1)S(=O)(=O)c1ccccc1	14*	i	i	i	i
CC1(C)C2CCC1(CS(=O)(=O)NCc1ccc(C(F)(F)F)cc1)C(=O)C2 (configuration not stated)	i	i	i	i	i
C=CCNC(=O)COC(=O)c1ccc(Sc2nncn2C)c([N+](=O)[O-])c1	i	i	-5.2*	i	i
COc1ccc(CCNC(=O)Cn2c(=O)[nH]c3ccsc3c2=O)cc1OC	i	i	i	i	i
Cc1cc(-n2c(C)c3c(C)nnc(C)c3c2C)ccc1N	i	i	i	i	i
Cc1c(C)c2ccc(OCC(=O)N3CCN(C(=O)C4COc5ccccc5O4)CC3)cc2oc1=O (configuration not stated)	i	-7.2*	i	i	i
Cc1ccc2nc(N(CCCN(C)C)C(=O)c3ccc(S(=O)(=O)N4CCc5ccccc5C4)cc3)sc2c1	i	-7.8*	i	i	i
Clc1cccc(NCc2nnc(SCc3ccc(Cl)cc3Cl)o2)c1	i	-8.6*	i	i	i
Cc1nnc(SCC(=O)Nc2cccc(S(=O)(=O)N(C)c3ccccc3)c2)s1	i	i	i	i	i
CCOC(=O)N1CCN(S(=O)(=O)c2ccc(C(=O)N(CCCN(C)C)c3nc4cc(OC)ccc4s3)cc2)CC1	i	-7.6*	i	i	i
COc1ccc(CCC(=O)NC(C)C2CCCO2)cc1 (configuration not stated)	i	i	i	i	i
CCOC(=O)c1[nH]c2cc(OC)c(OC)cc2c1NC(=O)C(C)N1CCN(Cc2ccccc2)CC1 (configuration not stated)	i	-8.7*	i	i	i
CC(=O)Nc1cc(C(=O)N2CCc3ccccc3C2)ccc1Sc1ccc(Cl)cc1	i	-8*	i	i	i
CCCC(=O)NC(=S)Nc1ccccc1N1CCOCC1	i	i	-7.7*	i	i
COc1cc(/C(C)=C/c2ccccc2)c2c(c1)oc1ccccc12	9*	i	i	i	i
c1ccc(-c2c(-c3ccccc3)n(Cc3ccco3)c3ncnc(NCCCn4ccnc4)c23)cc1	i	-8.5*	i	i	i
COc1cc(N2CCCC2)c(OC)cc1/C=C(/C#N)c1ccc(Br)cc1	i	i	-4.6*	i	i
FC(F)(F)c1cc(N2CCN(Cc3ccccc3)CC2)c2ccccc2n1	i	i	i	i	i
COc1ccc(CNC(=O)COc2ccc(S(=O)(=O)N3CCCCC3)cc2Cl)cc1	i	-7.1*	i	i	i
O=C(N/N=C/c1sc2ccccc2c1O)c1cccc2ccccc12	i	i	-4.8*	i	i
SMILES	MrgX1 allo act	RGS4 act	MrgX1 antagonist	MrgX1 ag	RGS4 inh
CCC(=O)N1CCc2cc(S(=O)(=O)NCCC(=O)N3CCN(c4ccccc4)CC3)ccc21	i	i	i	i	i
Cc1ccc(O)c(NC(=O)c2noc3c2CCc2ccccc2-3)c1	i	i	i	i	i
COc1ccc(OC)c(CCNC(=O)c2ccc3c(=O)[nH]c4c(C(=O)NC(C)C)sc(=S)n4c3c2)c1	i	-8.8*	-8*	i	i
Nc1ccc(N2C(=O)c3ccccc3C2=O)c(Cl)c1	i	x	i	i	x
O=C(COC(=O)C(O)c1ccccc1)NC12CC3CC(CC(C3)C1)C2 (configuration not stated)	i	i	i	i	i
CC(NC(=O)c1ccc2c(c1)OCO2)C(c1cccs1)N1CCN(c2ccccc2)CC1 (configuration not stated)	i	i	i	i	i
CC(=O)c1c(C)nn(CC(=O)NC2CCCN(Cc3ccc(CC(C)C)cc3)C2)c1C (configuration not stated)	i	i	i	i	i
CC1(C)CC[C@]2(C(=O)O)CC[C@]3(C)C(=CC[C@@H]4[C@@]5(C)CC[C@H](O)C(C)(C)[C@@H]5CC[C@]43C)[C@@H]2C1	i	x	i	i	x
CCCn1ncc(CN2CCC(N3CCC(C(=O)N4CCOCC4)CC3)CC2)c1C	i	i	i	i	i
O=C(CN(Cc1ccccc1)C(=O)CCl)c1cccc(Br)c1	i	x	i	i	x
COC(=O)c1ccc2[nH]c3c(c2c1)CC(C)CC3 (configuration not stated)	i	i	i	i	i
CCC(=O)N/N=C/c1ccc(-c2ccc([N+](=O)[O-])cc2)o1	i	i	i	i	i
CC(=O)Nc1sc2c(c1C(c1ccccc1Cl)N1CCN(CCO)CC1)CCCC2 (configuration not stated)	i	-7.5*	i	i	i
Nc1ccc(C(=O)Nc2cccc(N)c2)cc1	i	i	i	i	i
COCCn1c(SCC(=O)NCc2ccc3c(c2)OCO3)nc2ccccc2c1=O	i	i	i	i	i
CC(C)Cc1ccc(C(C)C(N)=Nc2ccc(O)cc2)cc1 (configuration not stated)	10*	i	i	i	i
Cc1ccc(C)c(NC(=O)CN(C)C(=O)c2cccc(S(=O)(=O)N3CCN(Cc4ccccc4)CC3)c2)c1	i	i	i	i	i
Cn1c(C(=O)N(Cc2ccccc2)Cc2cccs2)cc2sccc21	i	-7.8*	i	i	i
COc1ccc(C2C=C(c3ccccc3)Nc3ncnn32)cc1 (configuration not stated)	10*	i	i	i	i
COC(=O)[C@@]1(Cc2ccccc2)[C@H]2c3cc(C(=O)N4CCCC4)n(CCSCCO)c3C[C@H]2CN1C(=O)c1ccccc1	i	i	-5.2*	i	i
CC/C(=N/Nc1ccc(Cl)cc1)c1cnnc(SC)n1	i	i	i	i	i
N#Cc1ccccc1NC(=O)c1ccc2c(c1)OCCO2	i	i	i	i	i
Cc1ccc(OCC(=O)NNC(=S)NC(=O)c2cccs2)c(C)c1	i	-9*	i	35*	i
